Converted amounts (≈) assume the structure as drawn. Bridge positions count the residues as written; N and C are the ends. Square brackets hold non-standard residues; d marks the D form. Peptide text beside a SMILES is read from it. * marks the point of attachment. ξ: configuration not given here. ξGly(octyl) = CCCCCCCCC(N)C(=O)O; hSer = N[C@@H](CCO)C(=O)O; Octanoyl = CCCCCCCC(=O)*; Dab = NCC[C@H](N)C(=O)O
Assays:
Pseudomonas aeruginosa [1] = assay: Antibacterial activity against Pseudomonas aeruginosa ATCC 27853 after 18 hrs by 2 fold serial dilution method; type: functional; details: ATCC 27853, 18 h
Summary of the method: (§1)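 Overnight cultures in nutrient or Mueller Hinton broth at 37 °C with shaking, diluted 50-fold into fresh MHB and grown 1.5–3 h to mid-log. Inoculum 5×10^5 CFU/mL in 2-fold serial dilutions, final range 32 to 0.015 μg/mL. MIC read visually after 18 h at 37 °C as the lowest concentration with no visible growth.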

Pseudomonas aeruginosa [2] = assay: Antibacterial activity against clinical isolate polymyxin resistant Pseudomonas aeruginosa FADDI-PA070 after 18 hrs by 2 fold serial dilution method; type: functional; details: FADDI-PA070, 18 h
Summary of the method: (§2)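 Polymyxin-resistant clinical isolates were grown overnight at 37 °C in NB or MHB with shaking, diluted 50-fold in MHB and grown 1.5–3 h to mid-log phase. The inoculum was 5×10^5 CFU/mL. Compounds were 2-fold broth serial dilutions, final 32 to 0.015 μg/mL; the polymyxin controls ran 128–0.06 μg/mL. The MIC was the lowest concentration with no visible growth after 18 h at 37 °C.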

[3] = Cytotoxicity against human HepG2 cells after 24 hrs by resazurin assay; type: cell-based; details: HepG2 cells
Staphylococcus aureus = assay: microbe, parasite or virus in culture; details: ATCC 25923, 18 h
Klebsiella pneumoniae [4] = assay: Antibacterial activity against multidrug resistant Klebsiella pneumoniae ATCC 700603 after 18 hrs by 2 fold serial dilution method; type: functional; details: Klebsiella pneumoniae, 700603, 18 h
Summary of the method: (§3)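 Overnight cultures at 37 °C in nutrient or Mueller Hinton broth with shaking were diluted 50-fold in MHB and grown 1.5–3 h to mid-log phase. The inoculum was 5×10^5 CFU/mL in MHB. Compounds were 2-fold serially diluted, final 32 to 0.015 μg/mL. After 18 h at 37 °C, the MIC was read visually as the lowest concentration with no visible growth.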

Klebsiella pneumoniae [5] = assay: Antibacterial activity against Klebsiella pneumoniae ATCC BAA-2146 expressing NDM-1 after 18 hrs by 2 fold serial dilution method; type: functional; details: ATCC BAA-2146, 18 h; summary of the method: as §3
Pseudomonas aeruginosa [6] = assay: Antibacterial activity against clinical isolate polymyxin resistant Pseudomonas aeruginosa PA9704 after 18 hrs by 2 fold serial dilution method; type: functional; details: PA9704, 18 h; summary of the method: as §2
Klebsiella pneumoniae [7] = assay: Antibacterial activity against Klebsiella pneumoniae ATCC 13883 after 18 hrs by 2 fold serial dilution method; type: functional; details: ATCC 13883, 18 h; summary of the method: as §1
Escherichia coli = assay: Antibacterial activity against Escherichia coli ATCC 25922 after 18 hrs by 2 fold serial dilution method; type: functional; details: ATCC 25922, 18 h; summary of the method: as §1
Acinetobacter baumannii [8] = assay: Antibacterial activity against Acinetobacter baumannii ATCC 19606 after 18 hrs by 2 fold serial dilution method; type: functional; details: ATCC 19606, 18 h; summary of the method: as §1
Klebsiella pneumoniae [9] = assay: Antibacterial activity against clinical isolate carbapenem and polymyxin resistant Klebsiella pneumoniae Koprana 100650661:1 after 18 hrs by 2 fold serial dilution method; type: functional; details: Koprana 100650661:1, 18 h; summary of the method: as §2
Klebsiella pneumoniae [10] = assay: Antibacterial activity against clinical isolate carbapenem and polymyxin resistant Klebsiella pneumoniae 138-16357-20362 after 18 hrs by 2 fold serial dilution method; type: functional; details: 138-16357-20362, 18 h; summary of the method: as §2
Acinetobacter baumannii [11] = assay: Antibacterial activity against clinical isolate carbapenem and polymyxin resistant Acinetobacter baumannii Ptyela 100734512:2 after 18 hrs by 2 fold serial dilution method; type: functional; details: Ptyela 100734512:2, 18 h; summary of the method: as §2

Row | SMILES | MIC (Pseudomonas aeruginosa [1]) [µg/mL] | MIC (Pseudomonas aeruginosa [2]) [µg/mL] | CC50 at 24 h [3] [µM] | MIC (Staphylococcus aureus) [µg/mL] | MIC (Klebsiella pneumoniae [4]) [µg/mL] | MIC (Klebsiella pneumoniae [5]) [µg/mL] | MIC (Pseudomonas aeruginosa [6]) [µg/mL] | MIC (Klebsiella pneumoniae [7]) [µg/mL] | MIC (Escherichia coli) [µg/mL] | MIC (Acinetobacter baumannii [8]) [µg/mL] | MIC (Klebsiella pneumoniae [9]) [µg/mL] | MIC (Klebsiella pneumoniae [10]) [µg/mL] | MIC (Acinetobacter baumannii [11]) [µg/mL]
1 | CCCCCCCC(=O)N[C@@H](CCN)C(=O)N[C@H](C(=O)N[C@@H](CCN)C(=O)N[C@H]1CCNC(=O)[C@H]([C@@H](C)O)NC(=O)[C@H](CCN)NC(=O)[C@H](CCN)NC(=O)[C@H](CC(C)C)NC(=O)[C@@H](Cc2ccccc2)NC(=O)[C@H](CCO)NC1=O)[C@@H](C)O (Octanoyl-[Dab]T[Dab][Dab][hSer][dF]L[Dab][Dab]T; lactam 4-C) | > 32 | > 32 | > 300 | > 32 | > 32 | 32 (≈ 26.9 µM) | > 32 | > 32 | 16 (≈ 13.4 µM) | > 32 | > 32 | > 32 | > 32
2 | CCCCCCCCC1NC(=O)[C@H](CCN)NC(=O)[C@@H](NC(=O)[C@H](CCN)NC(=O)[C@@H](NC(=O)[C@H](CCN)NC(=O)CCCCCCC)[C@@H](C)O)CCNC(=O)[C@H]([C@@H](C)O)NC(=O)[C@H](CCN)NC(=O)[C@H](CCN)NC(=O)[C@H](CC(C)C)NC1=O (stereo not given in full) (Octanoyl-[Dab]T[Dab][Dab][Dab][ξGly(octyl)]L[Dab][Dab]T; lactam 4-C) | 2 (≈ 1.65 µM) | 4 (≈ 3.3 µM) | 254 | 16 (≈ 13.2 µM) | 1 (≈ 0.825 µM) | 1 (≈ 0.825 µM) | 8 (≈ 6.6 µM) | 2 (≈ 1.65 µM) | 2 (≈ 1.65 µM) | 1 (≈ 0.825 µM) | 16 (≈ 13.2 µM) | 16 (≈ 13.2 µM) | 16 (≈ 13.2 µM)
3 | CCCCCCCCC1NC(=O)[C@@H](Cc2ccccc2)NC(=O)[C@H](CCN)NC(=O)[C@@H](NC(=O)[C@H](CCN)NC(=O)[C@@H](NC(=O)[C@H](CCN)NC(=O)CCCCCCC)[C@@H](C)O)CCNC(=O)[C@H]([C@@H](C)O)NC(=O)[C@H](CCN)NC(=O)[C@H](CCN)NC1=O (stereo not given in full) (Octanoyl-[Dab]T[Dab][Dab][Dab][dF][ξGly(octyl)][Dab][Dab]T; lactam 4-C) | 2 (≈ 1.61 µM) | 16 (≈ 12.8 µM) | 116 | 8 (≈ 6.42 µM) | 2 (≈ 1.61 µM) | 1 (≈ 0.803 µM) | 8 (≈ 6.42 µM) | 2 (≈ 1.61 µM) | 1 (≈ 0.803 µM) | 1 (≈ 0.803 µM) | 32 (≈ 25.7 µM) | 32 (≈ 25.7 µM) | 8 (≈ 6.42 µM)
4 | CCCCCCCC(=O)N[C@@H](CCN)C(=O)N[C@H](C(=O)N[C@@H](CCN)C(=O)N[C@H]1CCNC(=O)[C@H]([C@@H](C)O)NC(=O)[C@H](CCNC(=O)[C@@H](N)CCC(=O)O)NC(=O)[C@H](CCN)NC(=O)[C@H](CC(C)C)NC(=O)[C@@H](Cc2ccccc2)NC(=O)[C@H](CCN)NC1=O)[C@@H](C)O (Octanoyl-[Dab]T[Dab][Dab][Dab][dF]L[Dab][Dab](Glu)T; lactam 4-C) | 8 (≈ 6.07 µM) | > 32 | > 300 | > 32 | 4 (≈ 3.03 µM) | 4 (≈ 3.03 µM) | > 32 | 16 (≈ 12.1 µM) | 4 (≈ 3.03 µM) | 16 (≈ 12.1 µM) | > 32 | > 32 | > 32
5 | CCCCCCCC(=O)N[C@@H](CCN)C(=O)N[C@H](C(=O)N[C@@H](CCN)C(=O)N[C@H]1CCNC(=O)[C@H]([C@@H](C)O)NC(=O)[C@H](CCCNC(=N)N)NC(=O)[C@H](CCN)NC(=O)[C@H](CC(C)C)NC(=O)[C@@H](Cc2ccccc2)NC(=O)[C@H](CCN)NC1=O)[C@@H](C)O (Octanoyl-[Dab]T[Dab][Dab][Dab][dF]L[Dab]RT; lactam 4-C) | 1 (≈ 0.803 µM) | > 32 | > 300 | > 32 | 8 (≈ 6.42 µM) | 4 (≈ 3.21 µM) | > 32 | > 32 | 16 (≈ 12.8 µM) | 32 (≈ 25.7 µM) | > 32 | > 32 | > 32
